According to ChEMBL document CHEMBL1137530, “The discovery of substituted 4-(3-hydroxyanilino)-quinolines as potent RET kinase inhibitors” (Bioorg Med Chem Lett, 2007):
Activity calls are given as the source filed them. The rule behind the calls is not given here.

Assays:
[1] = target: T1, Proto-oncogene tyrosine-protein kinase receptor Ret (Homo sapiens, UniProt P07949); test: Inhibition of RET kinase expressed in Sf9 cells at 5000 nm
How it was run: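 RET kinase domain (intracellular aa 713–1072, short isoform), expressed in Sf9 insect cells and Ni-purified. 100 ng enzyme was screened at a single 5000 nM concentration, in triplicate. Reaction: MOPS pH 7.4, MgCl2, ATP (100 µM stock) plus [γ-33P]ATP 1 µCi, and poly(Glu-Tyr) substrate, 30 min at room temperature. Stopped with 0.5% H3PO4, filtered on phosphocellulose, read as scintillation cpm (mean of three).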

[2] = target: Vascular endothelial growth factor receptor 2 (Homo sapiens) (UniProt P35968); test: Inhibitory of VEGFR2
Vascular endothelial growth factor receptor 2 (Homo sapiens), sequence (P35968 whole entry): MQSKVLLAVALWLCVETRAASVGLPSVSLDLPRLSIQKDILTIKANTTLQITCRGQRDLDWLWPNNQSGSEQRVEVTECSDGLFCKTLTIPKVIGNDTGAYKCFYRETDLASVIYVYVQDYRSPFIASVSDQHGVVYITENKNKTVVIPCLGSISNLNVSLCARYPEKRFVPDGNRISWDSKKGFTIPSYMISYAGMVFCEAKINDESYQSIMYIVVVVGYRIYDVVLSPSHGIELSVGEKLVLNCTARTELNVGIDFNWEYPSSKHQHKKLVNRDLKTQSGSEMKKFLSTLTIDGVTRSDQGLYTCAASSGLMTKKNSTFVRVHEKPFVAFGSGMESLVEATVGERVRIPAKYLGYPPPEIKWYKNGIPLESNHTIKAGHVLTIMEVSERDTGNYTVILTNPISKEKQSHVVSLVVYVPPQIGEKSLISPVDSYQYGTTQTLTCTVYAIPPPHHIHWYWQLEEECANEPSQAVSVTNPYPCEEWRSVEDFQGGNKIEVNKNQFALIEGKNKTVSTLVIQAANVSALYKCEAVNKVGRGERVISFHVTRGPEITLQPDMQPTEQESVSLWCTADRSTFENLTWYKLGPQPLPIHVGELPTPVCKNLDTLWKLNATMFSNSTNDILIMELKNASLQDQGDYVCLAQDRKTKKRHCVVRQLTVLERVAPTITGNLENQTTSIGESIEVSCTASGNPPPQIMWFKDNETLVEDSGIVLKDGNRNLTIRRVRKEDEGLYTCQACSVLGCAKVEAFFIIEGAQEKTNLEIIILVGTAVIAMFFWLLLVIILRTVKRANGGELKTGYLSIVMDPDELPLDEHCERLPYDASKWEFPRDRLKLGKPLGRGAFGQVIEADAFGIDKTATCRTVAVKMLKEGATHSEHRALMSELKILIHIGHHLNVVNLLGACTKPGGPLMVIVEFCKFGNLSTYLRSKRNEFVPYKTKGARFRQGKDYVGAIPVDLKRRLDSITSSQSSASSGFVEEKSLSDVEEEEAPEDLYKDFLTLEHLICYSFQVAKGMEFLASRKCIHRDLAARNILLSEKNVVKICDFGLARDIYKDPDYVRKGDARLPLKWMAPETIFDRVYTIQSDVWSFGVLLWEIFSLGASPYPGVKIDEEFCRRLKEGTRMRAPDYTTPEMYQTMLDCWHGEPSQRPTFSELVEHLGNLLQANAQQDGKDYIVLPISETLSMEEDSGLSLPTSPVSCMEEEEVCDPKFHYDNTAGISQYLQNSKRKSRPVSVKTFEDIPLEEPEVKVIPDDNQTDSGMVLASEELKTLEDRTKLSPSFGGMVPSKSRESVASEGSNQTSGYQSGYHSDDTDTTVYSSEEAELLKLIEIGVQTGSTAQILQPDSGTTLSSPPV

SK-N-MC = test: Inhibition of chimeric human EGFR/RET kinase expressed in SK-N-MC cells after 1 hr by Western blotting; assay type: cell-based
[3] = target: Proto-oncogene tyrosine-protein kinase Src (Homo sapiens) (UniProt P12931); test: Inhibitory of c-SRC
Proto-oncogene tyrosine-protein kinase Src (Homo sapiens), sequence (P12931 2-536 limits assumed): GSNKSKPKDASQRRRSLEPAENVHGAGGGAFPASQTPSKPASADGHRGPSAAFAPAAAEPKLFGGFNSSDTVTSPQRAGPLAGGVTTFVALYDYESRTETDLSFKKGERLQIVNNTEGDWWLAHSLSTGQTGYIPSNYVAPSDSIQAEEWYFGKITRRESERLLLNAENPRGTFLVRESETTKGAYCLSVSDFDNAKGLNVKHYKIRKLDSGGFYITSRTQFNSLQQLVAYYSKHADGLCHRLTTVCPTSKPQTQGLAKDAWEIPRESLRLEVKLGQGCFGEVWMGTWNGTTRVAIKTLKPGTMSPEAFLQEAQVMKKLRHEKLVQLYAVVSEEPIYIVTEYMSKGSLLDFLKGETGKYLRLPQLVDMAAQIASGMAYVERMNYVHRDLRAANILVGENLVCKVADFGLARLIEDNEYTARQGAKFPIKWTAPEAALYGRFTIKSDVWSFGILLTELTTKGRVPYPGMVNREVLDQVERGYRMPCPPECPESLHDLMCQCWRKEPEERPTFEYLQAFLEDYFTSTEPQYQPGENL

[4] = target: T1, Proto-oncogene tyrosine-protein kinase receptor Ret; test: Inhibition of RET kinase in Sf9 cells; assay type: cell-based
[5] = target: Tyrosine-protein kinase Lyn (Homo sapiens) (UniProt P07948); test: Inhibitory of lyn
Tyrosine-protein kinase Lyn (Homo sapiens), sequence (P07948 2-512 limits assumed): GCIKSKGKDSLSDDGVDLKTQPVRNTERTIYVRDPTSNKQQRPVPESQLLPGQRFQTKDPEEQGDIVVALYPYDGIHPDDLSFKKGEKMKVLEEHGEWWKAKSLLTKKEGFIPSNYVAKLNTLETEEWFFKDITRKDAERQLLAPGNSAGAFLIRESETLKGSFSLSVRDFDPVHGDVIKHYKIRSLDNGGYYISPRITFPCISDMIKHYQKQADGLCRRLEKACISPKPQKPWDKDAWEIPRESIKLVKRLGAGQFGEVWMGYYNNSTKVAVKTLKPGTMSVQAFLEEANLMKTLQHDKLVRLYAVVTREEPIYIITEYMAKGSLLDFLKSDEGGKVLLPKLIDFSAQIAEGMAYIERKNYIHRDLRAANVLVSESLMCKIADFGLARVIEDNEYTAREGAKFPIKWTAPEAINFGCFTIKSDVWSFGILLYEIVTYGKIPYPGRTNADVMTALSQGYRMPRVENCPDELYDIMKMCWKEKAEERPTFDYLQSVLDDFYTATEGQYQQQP

[6] = target: Angiopoietin-1 receptor (Homo sapiens) (UniProt Q02763); test: Inhibitory of TIE2
Angiopoietin-1 receptor (Homo sapiens), sequence (Q02763 whole entry): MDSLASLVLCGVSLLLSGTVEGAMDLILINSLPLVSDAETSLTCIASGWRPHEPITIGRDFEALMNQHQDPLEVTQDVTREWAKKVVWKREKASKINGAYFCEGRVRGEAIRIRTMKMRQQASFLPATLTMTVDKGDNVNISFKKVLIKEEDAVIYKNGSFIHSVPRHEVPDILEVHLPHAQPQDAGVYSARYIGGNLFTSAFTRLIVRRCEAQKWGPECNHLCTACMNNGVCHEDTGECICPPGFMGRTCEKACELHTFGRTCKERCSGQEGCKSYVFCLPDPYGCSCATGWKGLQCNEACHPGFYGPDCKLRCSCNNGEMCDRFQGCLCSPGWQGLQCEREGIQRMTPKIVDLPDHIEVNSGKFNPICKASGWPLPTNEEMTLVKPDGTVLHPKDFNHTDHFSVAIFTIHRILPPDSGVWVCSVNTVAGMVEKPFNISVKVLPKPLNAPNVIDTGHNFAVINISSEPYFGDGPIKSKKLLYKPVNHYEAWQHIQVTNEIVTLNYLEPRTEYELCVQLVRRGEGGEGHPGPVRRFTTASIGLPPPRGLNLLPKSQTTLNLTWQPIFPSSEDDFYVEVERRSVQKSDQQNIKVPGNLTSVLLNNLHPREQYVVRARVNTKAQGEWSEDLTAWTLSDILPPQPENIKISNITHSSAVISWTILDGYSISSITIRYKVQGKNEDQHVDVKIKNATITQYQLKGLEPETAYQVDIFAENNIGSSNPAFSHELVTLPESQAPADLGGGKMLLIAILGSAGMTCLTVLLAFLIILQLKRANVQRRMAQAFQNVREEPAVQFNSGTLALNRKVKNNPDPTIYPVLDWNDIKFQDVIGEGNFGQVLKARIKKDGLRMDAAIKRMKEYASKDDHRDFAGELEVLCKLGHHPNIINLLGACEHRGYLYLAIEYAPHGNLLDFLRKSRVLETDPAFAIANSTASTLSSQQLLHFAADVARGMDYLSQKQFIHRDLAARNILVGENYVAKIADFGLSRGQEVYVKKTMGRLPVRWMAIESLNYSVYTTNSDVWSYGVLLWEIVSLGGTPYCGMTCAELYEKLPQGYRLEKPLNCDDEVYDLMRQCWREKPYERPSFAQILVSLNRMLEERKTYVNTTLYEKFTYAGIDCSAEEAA

T1 sequence (P07949 whole entry, the tested form may be a part, canonical isoform): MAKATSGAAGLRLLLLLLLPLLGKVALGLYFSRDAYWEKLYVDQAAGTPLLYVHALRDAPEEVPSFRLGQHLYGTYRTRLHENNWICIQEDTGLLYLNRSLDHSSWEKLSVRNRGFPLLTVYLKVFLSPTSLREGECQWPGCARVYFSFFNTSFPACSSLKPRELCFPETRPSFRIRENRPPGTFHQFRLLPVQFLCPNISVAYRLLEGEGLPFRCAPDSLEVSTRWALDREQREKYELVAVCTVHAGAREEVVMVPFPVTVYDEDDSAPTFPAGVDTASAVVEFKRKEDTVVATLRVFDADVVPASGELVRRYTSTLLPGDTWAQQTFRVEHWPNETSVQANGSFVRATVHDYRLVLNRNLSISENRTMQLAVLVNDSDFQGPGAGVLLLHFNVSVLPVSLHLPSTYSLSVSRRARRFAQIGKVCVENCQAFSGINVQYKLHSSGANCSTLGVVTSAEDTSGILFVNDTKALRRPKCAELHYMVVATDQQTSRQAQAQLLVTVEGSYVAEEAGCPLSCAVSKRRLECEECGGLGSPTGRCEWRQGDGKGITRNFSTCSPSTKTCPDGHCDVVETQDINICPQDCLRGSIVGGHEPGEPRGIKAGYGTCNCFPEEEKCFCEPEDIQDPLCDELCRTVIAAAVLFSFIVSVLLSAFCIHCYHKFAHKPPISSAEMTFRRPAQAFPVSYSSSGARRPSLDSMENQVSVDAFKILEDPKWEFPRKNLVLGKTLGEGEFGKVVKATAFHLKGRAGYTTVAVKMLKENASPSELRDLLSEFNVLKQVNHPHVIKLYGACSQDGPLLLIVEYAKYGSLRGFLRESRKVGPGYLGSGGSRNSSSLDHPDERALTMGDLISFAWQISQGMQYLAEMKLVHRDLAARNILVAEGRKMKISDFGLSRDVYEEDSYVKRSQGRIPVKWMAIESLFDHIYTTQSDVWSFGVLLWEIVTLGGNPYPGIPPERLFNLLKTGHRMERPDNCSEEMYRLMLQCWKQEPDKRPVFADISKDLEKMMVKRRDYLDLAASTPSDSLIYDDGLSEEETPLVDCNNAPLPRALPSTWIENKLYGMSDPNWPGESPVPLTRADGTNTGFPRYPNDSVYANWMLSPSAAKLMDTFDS

O=C1Nc2ccc3ncsc3c2/C1=C/c1c[nH]cn1
Activity [1]: 950 cpm

Cc1ccc(O)cc1Nc1ccnc2cc(-c3csc(CN4CCOCC4)n3)c(S(C)(=O)=O)cc12
Activity [2]: Active
ED50 (SK-N-MC): 45 nM
Activity [3]: Active
IC50 [4]: 34 nM
Activity [5]: Active
Activity [6]: Active

COc1cc2ncnc(Nc3ccc(Cl)c(O)c3)c2cc1OC
Activity [1]: 298 cpm

CS(=O)(=O)Cc1ccc(N/C=C2\C(=O)Nc3ccc4ncsc4c32)cc1
Activity [1]: 1310 cpm

O=C1Nc2ccc3ncsc3c2/C1=C/Nc1ccc2c(c1)CS(=O)(=O)C2
Activity [1]: 428 cpm

Oc1cc(Nc2ccnc3cc(-c4cccc(CNCCN5CCOCC5)c4)ccc23)c(F)cc1Cl
IC50 [4]: 75 nM

OCc1nc(-c2ccc3c(Nc4cc(O)c(F)cc4Cl)ccnc3c2)cs1
IC50 [4]: 25 nM

Oc1cccc(Nc2c(Cl)cnc3cc(-c4cncs4)ccc23)c1
IC50 [4]: 100 nM

Oc1cc(Nc2ccnc3cc(-c4ccc(CN5CCOCC5)o4)c(Cl)cc23)c(Cl)cc1F
IC50 [4]: > 1000 nM

NS(=O)(=O)c1ccc(-c2cnc3c(c2)/C(=C/c2cc(Br)c(O)c(Br)c2)C(=O)N3)cc1
Activity [1]: 355 cpm

Cc1ccc(O)cc1Nc1ccnc2cc(-c3ccccn3)ccc12
IC50 [4]: 75 nM

Cc1ccc(O)cc1Nc1ccnc2ccc(S(C)(=O)=O)cc12
Activity [2]: Active
Activity [3]: Active
Activity [5]: Active
Activity [6]: Active

Oc1cc(Nc2ccnc3cc(-c4cc5ccccc5o4)ccc23)ccc1Br
IC50 [4]: 85 nM

Cc1ccc(O)cc1Nc1ccnc2ccc(S(=O)(=O)NCC3CC3)cc12
IC50 [4]: 90 nM

Oc1cccc(Nc2ccnc3cc(-c4ccccn4)ccc23)c1
IC50 [4]: 6 nM

Cc1ccc(O)cc1Nc1ccnc2ccc(C(=O)NC(C)C)cc12
IC50 [4]: 95 nM

CN(C)S(=O)(=O)c1ccc(N/C=C2\C(=O)Nc3ccc4ncccc4c32)cc1
Activity [1]: 1210 cpm

CS(=O)(=O)c1ccc2nccc(Nc3cc(O)c(F)cc3Cl)c2c1
Activity [1]: 460 cpm

Cc1ccc(O)cc1Nc1cc(C(F)(F)F)nc2cc(-c3ccncc3)ccc12
IC50 [4]: > 1000 nM
